Assay results reported in ChEMBL document CHEMBL3124807 (Eur J Med Chem, 2014).

Experiments:
[1] = biological target: T1, Prostaglandin G/H synthase 2 (Homo sapiens, UniProt P35354); experiment: Inhibition of human recombinant COX2 using arachidonic acid as substrate incubated for 10 mins prior to substrate addition measured after 2 mins by enzyme immunoassay
T1 sequence (P35354 whole entry): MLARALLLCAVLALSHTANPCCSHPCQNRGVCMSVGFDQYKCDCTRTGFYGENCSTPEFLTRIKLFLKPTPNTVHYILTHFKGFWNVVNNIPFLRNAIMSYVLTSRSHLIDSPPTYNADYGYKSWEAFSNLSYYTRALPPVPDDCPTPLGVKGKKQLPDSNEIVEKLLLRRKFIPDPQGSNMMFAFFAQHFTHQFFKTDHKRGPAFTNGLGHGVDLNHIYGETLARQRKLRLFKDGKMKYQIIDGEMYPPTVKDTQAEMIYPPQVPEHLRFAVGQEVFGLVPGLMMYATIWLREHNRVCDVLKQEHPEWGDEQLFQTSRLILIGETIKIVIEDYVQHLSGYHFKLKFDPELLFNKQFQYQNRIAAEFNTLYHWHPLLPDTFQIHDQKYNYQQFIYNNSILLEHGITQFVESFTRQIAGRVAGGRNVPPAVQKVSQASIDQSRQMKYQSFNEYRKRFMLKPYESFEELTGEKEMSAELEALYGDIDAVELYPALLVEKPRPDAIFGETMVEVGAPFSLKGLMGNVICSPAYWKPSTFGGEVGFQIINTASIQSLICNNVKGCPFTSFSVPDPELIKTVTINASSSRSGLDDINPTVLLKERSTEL

[2] = biological target: T2, Prostaglandin G/H synthase 1 (Ovis aries, UniProt P05979); experiment: Inhibition of ovine COX1 using arachidonic acid as substrate incubated for 10 mins prior to substrate addition measured after 2 mins by enzyme immunoassay
T2 sequence (P05979 whole entry): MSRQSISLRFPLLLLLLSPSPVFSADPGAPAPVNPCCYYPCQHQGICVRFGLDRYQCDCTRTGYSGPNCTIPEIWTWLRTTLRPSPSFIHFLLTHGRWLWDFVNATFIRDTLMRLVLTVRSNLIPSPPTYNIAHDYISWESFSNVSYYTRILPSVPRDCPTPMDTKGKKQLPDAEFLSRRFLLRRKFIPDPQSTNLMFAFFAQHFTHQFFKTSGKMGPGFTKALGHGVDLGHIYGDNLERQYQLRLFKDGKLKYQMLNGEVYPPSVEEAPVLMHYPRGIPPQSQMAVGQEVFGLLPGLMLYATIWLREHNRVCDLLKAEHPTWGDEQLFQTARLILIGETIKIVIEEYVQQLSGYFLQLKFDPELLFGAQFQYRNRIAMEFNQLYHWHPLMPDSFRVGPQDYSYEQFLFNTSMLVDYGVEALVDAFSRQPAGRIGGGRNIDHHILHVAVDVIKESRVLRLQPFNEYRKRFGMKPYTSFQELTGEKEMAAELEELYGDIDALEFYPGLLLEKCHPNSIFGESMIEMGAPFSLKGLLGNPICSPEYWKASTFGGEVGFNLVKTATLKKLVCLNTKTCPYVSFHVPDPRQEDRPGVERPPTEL
Method in brief: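 Ovine COX-1 in 0.1 M Tris-HCl pH 8.0 with 5 mM EDTA, 2 mM phenol and heme. Test concentrations were 0, 0.01, 0.1, 1, 10 and 50 (final volume 1 ml). Preincubated 10 min at 37 °C, then arachidonic acid (100) was added and the reaction was stopped with 1 M HCl after 2 min. PGF2α (from SnCl2 reduction of PGH2) was quantified by competitive EIA at 410 nm. IC50 was taken from the concentration–inhibition curve, duplicates.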

[3] = Selectivity index, ratio of IC50 for ovine COX1 to IC50 for human recombinant COX2
Method in brief: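 IC50 (COX-1)/IC50 (COX-2). Both IC50 values come from the EIA described above, run with ovine COX-1 or human recombinant COX-2 under the same buffer, preincubation, arachidonic acid and duplicate conditions.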

Rattus norvegicus [4] = experiment: Ulcerogenic effect in fasted Wistar albino rat at 25 mg/kg, po measured 2 hrs post last dose; format: toxicity, organism-based; design: dose 25 mg/kg, route oral; details: in vivo
Method in brief: (§1)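 Adult male Wistar albino rats (120–150 g), five per group, fasted 18 h before dosing. Oral doses were given for three successive days (test compounds 50 mg/kg, ibuprofen 25 mg/kg; control 10% aqueous DMSO), with feeding 2 h after dosing. Stomachs were removed 2 h after the last dose, opened along the greater curvature, rinsed with 0.9% NaCl and examined under a 10× lens. Ulcer index followed Robert's method (incidence/10, mean ulcer number, severity score).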

Rattus norvegicus [5] = experiment: Antiinflammatory activity in Wistar albino rat assessed as inhibition of formalin-induced paw edema at 50 mg/kg, po administered 1 hr prior to formalin challenge measured after 2 hrs relative to control; format: functional
Method in brief: (§2)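 Adult male Wistar albino rats (120–150 g), five per group. Dosed orally at 50 mg/kg in 10% aqueous DMSO (v/v) 1 h before 0.1 ml of 2.5% formalin was injected subcutaneously into the right hind paw; vehicle-only control group. Paw thickness was measured by Vernier caliper at 0 h and at 30 min, 1, 2 and 3 h. Edema inhibition % = (Vc − Vt)/Vc × 100; means of five ± S.E.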

Rattus norvegicus [6] = experiment: Antiinflammatory activity in Wistar albino rat assessed as inhibition of formalin-induced paw edema at 50 mg/kg, po administered 1 hr prior to formalin challenge measured after 30 mins relative to control; format: functional; method in brief: as §2
Rattus norvegicus [7] = experiment: Antiinflammatory activity in Wistar albino rat assessed as inhibition of formalin-induced paw edema at 50 mg/kg, po administered 1 hr prior to formalin challenge measured after 1 hr relative to control; format: functional; method in brief: as §2
Rattus norvegicus [8] = experiment: Ulcerogenic effect in fasted Wistar albino rat at 50 mg/kg, po measured 2 hrs post last dose; format: toxicity, organism-based; design: dose 50 mg/kg, route oral; details: in vivo; method in brief: as §1
Rattus norvegicus [9] = experiment: Antiinflammatory activity in Wistar albino rat assessed as inhibition of formalin-induced paw edema at 50 mg/kg, po administered 1 hr prior to formalin challenge measured after 3 hrs relative to control; format: functional; method in brief: as §2
Rattus norvegicus [10] = experiment: Ulcerogenic effect in fasted Wistar albino rat assessed as reduction in ulcerogenic potential at 50 mg/kg, po measured 2 hrs post last dose relative to celecoxib; format: toxicity, organism-based; design: dose 50 mg/kg, route oral; scale not given: the % may be the effect or the level left; details: in vivo

| SMILES | IC50 [1] | IC50 [2] | Ratio IC50 [3] | UI (Rattus norvegicus [4]) | inhibition in vivo at 50 mg/kg (Rattus norvegicus [5]) | inhibition in vivo at 50 mg/kg (Rattus norvegicus [6]) | inhibition in vivo at 50 mg/kg (Rattus norvegicus [7]) | UI (Rattus norvegicus [8]) | inhibition in vivo at 50 mg/kg (Rattus norvegicus [9]) | Activity (Rattus norvegicus [10]) |
| --- | --- | --- | --- | --- | --- | --- | --- | --- | --- | --- |
| COc1cc2occc2c(OC)c1-c1cc(-c2ccccc2)n(-c2ccc(S(N)(=O)=O)cc2)n1 | 35 µM | > 50 µM | > 1.43 | – | – | – | – | – | – | – |
| COc1cc2occc2c(OC)c1-c1cc(-c2ccc(Cl)cc2)n(-c2ccc(S(N)(=O)=O)cc2)n1 | 26 µM | > 50 µM | > 1.93 | – | – | – | – | – | – | – |
| CC(C)Cc1ccc(C(C)C(=O)O)cc1 (centres undefined) [IBUPROFEN] | – | – | – | 22.32 | – | – | – | – | – | – |
| Cc1ccc(-c2cc(C(F)(F)F)nn2-c2ccc(S(N)(=O)=O)cc2)cc1 [CELECOXIB] | – | – | – | – | 100% | 94.4% | 100% | 16.12 | 100% | – |
| COc1cc2occc2c(OC)c1-c1cc(-c2ccc(F)cc2)n(-c2ccc(S(N)(=O)=O)cc2)n1 | 0.46 µM | > 50 µM | > 109 | – | 82.8% | 79.6% | 82.5% | 11.75 | 83.6% | – |
| COc1c(-c2cc(C)nn2-c2ccc(S(N)(=O)=O)cc2)c(O)cc2occc12 | 7.5 µM | > 50 µM | > 6.67 | – | – | – | – | – | – | – |
| COc1c(-c2cc(C(F)(F)F)nn2-c2ccc(S(N)(=O)=O)cc2)c(O)cc2occc12 | 7 µM | > 50 µM | > 7.14 | – | – | – | – | – | – | – |
| COc1c(-c2cc(-c3cccnc3)nn2-c2ccc(S(N)(=O)=O)cc2)c(O)cc2occc12 | 0.4 µM | > 50 µM | > 125 | – | 100% | 90.1% | 96.2% | 13.82 | 100% | – |
| COc1c(-c2cc(-c3cccnc3)nn2-c2ccc(S(N)(=O)=O)cc2)c(O)c(OC)c2occc12 | 0.36 µM | > 50 µM | > 139 | – | 100% | 90.7% | 96.5% | 10.5 | 100% | 40% |
| COc1c(-c2cc(C(F)(F)F)nn2-c2ccc(S(N)(=O)=O)cc2)c(O)c(OC)c2occc12 | 0.52 µM | > 50 µM | > 96.2 | – | 87.9% | 72.2% | 79% | 11.56 | 91.8% | – |
| COc1cc2occc2c(OC)c1-c1cc(-c2ccc(C(F)(F)F)cc2)n(-c2ccc(S(N)(=O)=O)cc2)n1 | 0.34 µM | > 50 µM | > 147 | – | 94.8% | 66.7% | 77.2% | 10.5 | 91.8% | – |
